# Pf gamet viab: kills late stage P. falciparum gametocytes; inhibition, % at 10.9 µM; hit rate 0.065% among 150,000; P. falciparum stage V gametocytes, ATP luminescence, 24 h;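 active means inhibition above the mean plus 3 SD of compounds within the control limits, set per campaign, cut at about 38% in these data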;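 further: 0% = DMSO wells and 100% = medium only without gametocytes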
# Biofilm kill mix: mixtures killing C. albicans biofilm; C. albicans biofilm persisters + clotrimazole, fluorescence viability; primary screen in compound mixtures of four per well; inhibition, % at 7.6 µM; hit rate 0.02% among 120,000;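 active means inhibition above 30.3% in the primary screen of four-compound pools, then above 30% when the compound was retested; inconclusive means passed the primary limit but could not be retested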;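 further: compounds exposed to preformed 24 h biofilms for 48 h; 0% = untreated biofilm control and 100% = clotrimazole plus chlorhexidine kill blank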
#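 Test system: C. albicans biofilms. Buffer or medium: RPMI/MOPS medium, pH 7.0. Timing: 48 h compound exposure at 37 °C. Technique: Alamar Blue fluorescence. Evaluation: percent inhibition of biofilm viability.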
# ROMK primary: modulators of human ROMK potassium channel; Tet-inducible ROMK, thallium flux fluorescence; actives lie on both sides; AID 1918; hit rate 2% among 130,000; B-score at 10 µM;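 active means signal ratio slope over the read window, or its plate-corrected B-score, at least 3 SD from the plate mean, either direction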;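 further: B-score of the F/F0 ratio slope over 7 to 12 s after thallium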
# Target sequence (P48048 whole entry, looked up): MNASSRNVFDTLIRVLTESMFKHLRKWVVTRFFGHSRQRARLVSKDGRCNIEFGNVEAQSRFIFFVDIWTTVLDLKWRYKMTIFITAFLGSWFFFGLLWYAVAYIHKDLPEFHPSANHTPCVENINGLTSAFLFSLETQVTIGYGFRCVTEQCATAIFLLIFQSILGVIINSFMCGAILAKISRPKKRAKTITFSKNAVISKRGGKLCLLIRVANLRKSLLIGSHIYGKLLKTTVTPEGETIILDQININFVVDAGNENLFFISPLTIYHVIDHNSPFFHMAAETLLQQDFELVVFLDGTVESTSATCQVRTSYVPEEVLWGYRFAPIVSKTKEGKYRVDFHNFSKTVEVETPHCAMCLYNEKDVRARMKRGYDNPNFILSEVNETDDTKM
# ROMK hit retest: human ROMK channel modulation, retest confirmation. shares compounds with ROMK primary. ROMK thallium flux, fluorescence ratio; stronger effect = lower value. normalized thallium flux (F/F0 slope) at 10 µM. hit rate 54% among 3,000. AID 1917;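 active means Flux at 10 µM at least 3 SD below or above vehicle control mean in one or both replicates; inconclusive means no clear call, values can overlap the other calls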
# * = called active by the depositor; ? = inconclusive; . = no result given. Many of the other results were omitted from the sample, so hits are more common in it than they were.
SMILES,Pf gamet viab,Biofilm kill mix,ROMK primary,ROMK hit retest
CCn1c(O)c(/C=N/N=C2CCCC2)c2ccc(C3=NNC(=O)CC3)cc21,-9,.,0.52,.
CCN(CC)S(=O)(=O)c1cccc2cccnc12,1,.,-0.02,.
Nc1ncc([N+](=O)[O-])cc1S(=O)(=O)c1ccccc1,22,.,.,.
O=C1CC(c2ccco2)CC2=C1C1c3ccccc3C(=O)N1c1ccccc1N2 (stereo not drawn),.,.,6.9*,0.098*
CCCCNCc1ccc(OCc2ccc(Cl)nc2)c(OC)c1,-23,32,.,.
CCN1/C(=C/C(C)=C/c2sc3ccccc3[n+]2CC)Sc2ccccc21,-19,17,-1.2,.
CC(O)c1ccc(-n2cnnn2)cc1 (stereo not drawn),-4,12,-0.0017,.
CCCC(C(=O)NCc1ccco1)N(C(=O)CNS(=O)(=O)c1ccccc1)c1ccccc1OC (stereo not drawn),-2,.,-4.2*,0.058*
C[C@@H]1CC[C@]2(O[C@H](CCO)C[C@H](O)[C@H]2O)O1,-10,.,.,.
CCCCNS(=O)(=O)c1ccc(NC(=O)Cc2ccccc2[N+](=O)[O-])cc1,-26,5,-0.68,.
COc1ccc(-c2nn3c(-c4ccccc4)nnc3s2)cc1,20,.,.,.
O=C1C=C(c2cc(F)ccc2F)C[C@@H](c2ccc(F)cc2)C1,-50,.,.,.
CCC(OCC(O)CN1CCN(CCN2C(=O)c3cccc4cccc(c34)C2=O)CC1)c1ccccc1 (stereo not drawn),-50,11,-3.6*,0.059*
CCC(CNc1cc(OC)cc2cccnc12)NC1CCCCC1 (stereo not drawn),.,19,.,0.054*
CCN(c1ccccc1)S(=O)(=O)c1ccc(OC)c(OC)c1,.,.,-0.19,.
Cn1cncc1C(=O)c1ccccc1,-14,18,.,.
O=C(N[C@@H](Cc1ccccc1)C(=O)NC1CCCCC1)c1ccco1,24,.,1.9*,0.08
NS(=O)(=O)c1ccc(CCNC(=O)COC(=O)/C=C/c2ccc(Cl)cc2)cc1,.,12,.,.
CCCc1nnc(N2C(=O)c3cccc4cccc(c34)C2=O)s1,5,.,2.3*,0.08
COc1ccc(NC(=O)C2CCN(S(=O)(=O)c3ccc(Br)s3)CC2)cc1OC,1,12,1.2,.
Cc1nc2cc(C(F)(F)F)ccc2n1C,.,3,-0.65,.
CCc1ccc(S(=O)(=O)NCCc2csc(-c3ccccc3)n2)s1,.,.,-3.4*,0.071
Cc1noc(C)c1CSCC(=O)N1CCN(c2ccc([N+](=O)[O-])cc2)CC1,.,.,-4.3*,0.042*
CS(=O)(=O)N(CC(=O)NC1CC1)C1CCCCC1,5,8,0.42,.
Cc1cc(C(=O)CN2C(=O)NC(C)(c3cccc(Br)c3)C2=O)c(C)n1Cc1ccco1 (stereo not drawn),-25,.,.,?
SMILES,Pf gamet viab,Biofilm kill mix,ROMK primary,ROMK hit retest
Cc1[nH]n(-c2ccccc2)c(=O)c1/C=N/N1C(=O)c2ccc3c4c(ccc(c24)C1=O)CC3,12,10,.,.
COc1ccc(/C(C)=N\O)cc1OC,-6,13,.,.
Cc1cc(CNCc2c(C(=O)N3CCCCCCC3)nc3ccc(Cl)cn23)nn1C,-3,7,1.9*,0.081
COc1ccc(C(=O)NNC(=O)CSc2nnc(C)n2CC2CCCO2)cc1 (stereo not drawn),7,12,-0.037,.
Cc1cc(NC(=O)CSCC(=O)N(c2cccc(Cl)c2)C(C(=O)NC2CCCCC2)c2ccc(O)c(O)c2)no1 (stereo not drawn),3,11,-4.8*,0.056*
Cc1ccc(OCC(O)CN2CCN(CC(O)COC(C)C)CC2)c(C(C)(C)C)c1 (stereo not drawn),.,.,-3.7*,0.062*
COCC1CCCN(Cc2nc(Cc3ccccc3)no2)C1 (stereo not drawn),5,9,0.57*,0.078
O=C(N/N=C/c1ccccc1F)c1ccc(COc2ccccc2Cl)o1,.,11,.,.
COc1cc(/C=C2\SC(=S)N(Nc3ccccc3)C2=O)ccc1O,.,16,.,.
COc1ccc(OC)c(S(=O)(=O)n2nnc3cc(Cl)ccc32)c1,.,.,0.7,.
O=C(Cc1sc(Nc2ccccc2)nc1-c1ccccc1)NCc1ccccc1,-4,10,.,.
C/C(=N\NC(=O)c1ccc(CSc2nc(C)cc(C)n2)cc1)c1ccco1,-4,11,0.54,.
Cc1ccc(Cl)cc1-n1ncc2c(NNC(=O)c3ccco3)ncnc21,14,14,-0.79,.
CC(NCc1ccc2c(c1)OCO2)c1ccccc1 (stereo not drawn),-17,.,.,.
CCCCNC(=O)c1c(CSc2ccccc2)noc1C(=O)NCc1ccccc1,17,9,.,.
CCCc1nc2c(nnn2Cc2ccccc2F)c(=O)[nH]1,-20,.,-0.26,.
Cn1c(=O)c([N+](=O)[O-])c(NCCCn2ccnc2)c2ccccc21,-27,9,.,.
CC1CCCCN1C(=O)Cn1cc(/C=C2/C(=O)Nc3ccccc32)c2ccccc21 (stereo not drawn),.,.,.,0.078
